Test [1] deals with HL-60. The experiment in a line: Antiproliferative activity against human HL60 cells assessed as inhibition of [3H]thymidine incorporation after 4 days by liquid scintillation counter. The class given is functional, cell-based. Summed up:
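HL-60 cells in log phase diluted to 10^5 cells/mL, preincubated 18 h, then exposed to samples in DMSO (final 0.1% v/v; DMSO-only controls) for 4 days. Cells then pulsed with [3H]thymidine (0.5 μCi/mL, 65 Ci/mmol) for 18 h at 37 °C, 5% CO2, harvested onto glass fiber filters, scintillation counted; incorporation per 10^6 cells as % of DMSO control. IC50 from 5–7 concentrations in duplicate.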
(Dividing cells build labelled thymidine or BrdU into new DNA.)

The test system of test [2] is HL-60. As to the kind of experiment: Induction of cell differentiation in human HL60 cells assessed as superoxide anion production after 4 days by NBT reduction assay. The class given is functional, cell-based. The conditions noted are these: HL-60, 96 h. Summed up: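 Cells diluted to 10^5/mL and recovered overnight were exposed 4 days to samples (0.1% v/v DMSO final). Cell suspension (10^6 cells) was mixed 1:1 with NBT 2 mg/mL plus TPA 1 μg/mL in PBS and held 1 h at 37 °C. Formazan-positive cells were counted microscopically among >200 cells. EC50 from 5–7 concentrations in duplicate; 1α,25-dihydroxyvitamin D3 served as reference.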

Test [3] deals with HL-60. The experiment in a line: Selectivity index, ratio of cytotoxic IC50 to antiproliferative IC50 for human HL60 cells. Format: functional. Summed up: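 Index = cytotoxic IC50 (trypan blue, 4-day HL-60 exposure) divided by antiproliferative IC50 ([3H]thymidine incorporation), each from dose–response with at least five points.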
Test [4] has as its system HL-60. As to the kind of experiment: Cytotoxicity against human HL60 cells assessed as loss of membrane integrity after 4 days by trypan blue exclusion assay. The class given is functional, cell-based. The conditions noted are these: HL-60, 96 h. Summed up:
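After 18 h recovery at 10^5 cells/mL, HL-60 cells were treated 4 days with samples (final DMSO 0.1% v/v). Cells were mixed 1:4 with trypan blue (0.2% w/v in PBS), held at least 5 min at room temperature and counted by hemocytometer. Viability was taken from duplicate samples; IC50 from 5–7 concentrations in duplicate.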

pEC50, pIC50: −log10 of the molar value. Bounds are passed on as bounds.

With `CC1=CC(=O)[C@@H](O)[C@]2(C)[C@H]3[C@]4(O)OC[C@]35[C@H]([C@@H](C)[C@H]4O)[C@@H](OC(=O)CC(O)(C(C)C)C(C)C)C(=O)O[C@@H]5C[C@@H]12`, the negative logarithm of the IC50 (pIC50) in the test on HL-60 [1] and in the test on HL-60 [4] was 8.05 in each case. For the same compound, in the test on HL-60 [2], the pEC50 (usually the EC50 on a negative log10 scale, so that one unit is a factor of ten) was 8.05. In the test on HL-60 [3], the “Ratio IC50” value is 1.

As for `CC1=CC(=O)[C@@H](O)[C@]2(C)[C@H]3[C@]4(O)OC[C@]35[C@H]([C@@H](C)[C@H]4O)[C@@H](OC(=O)CC(O)(CC(C)C)CC(C)C)C(=O)O[C@@H]5C[C@@H]12`, the pIC50 with HL-60 [1] and in the test with HL-60 [4] was 7.40 throughout. Besides, the pEC50 in the test with HL-60 [2] was less than 7.30. For the same compound, in the test with HL-60 [3], the “Ratio IC50” value came to 1.

For the compound `CC1=CC(=O)[C@@H](O)[C@]2(C)[C@H]3[C@]4(O)OC[C@]35[C@H]([C@@H](C)[C@H]4O)[C@@H](OC(=O)CN(C)C)C(=O)O[C@@H]5C[C@@H]12`, the pIC50 (usually the IC50 on a negative log10 scale, so that one unit is a factor of ten) in the test with HL-60 [1] was 6.30; with HL-60 [4] it was 6.10. Also, the negative-log EC50 (pEC50) in the test on HL-60 [2] was 6.30. The “Ratio IC50” value in the test with HL-60 [3] was determined as 1.6.

As for `CC1=CC(=O)[C@@H](O)[C@]2(C)[C@H]3[C@]4(O)OC[C@]35[C@H]([C@@H](C)[C@H]4O)[C@@H](OC(=O)C(C)(C)CO)C(=O)O[C@@H]5C[C@@H]12`, the pIC50 was 6.70 in the test with HL-60 [1] and 6.22 in the test on HL-60 [4]. The pEC50 with HL-60 [2] was 6.30. Also, the “Ratio IC50” value in the test with HL-60 [3] is listed as 3.1.

As for `CC1=CC(=O)[C@@H](O)[C@]2(C)[C@H]3[C@]4(O)OC[C@]35[C@H]([C@@H](C)[C@H]4O)[C@@H](OC(=O)C=C(C3CC3)C3CC3)C(=O)O[C@@H]5C[C@@H]12`, the pIC50 was 6.70 in the test on HL-60 [1] and 6.12 in the test on HL-60 [4]. Besides, in the test on HL-60 [2], the pEC50 is 6.22. The “Ratio IC50” value in the test on HL-60 [3] worked out at 3.9.

Turning to `CC[C@@](O)(CC(=O)O[C@H]1C(=O)O[C@@H]2C[C@H]3C(C)=CC(=O)[C@@H](O)[C@]3(C)[C@H]3[C@]4(O)OC[C@]32[C@@H]1[C@@H](C)[C@H]4O)C(C)C`, the values for the negative logarithm of the IC50 (pIC50) in the test on HL-60 [1] and in the test with HL-60 [4] were 7.96 and 7.89, respectively. Further, in the test on HL-60 [2], the pEC50 was 7.77. Also, in the test on HL-60 [3], the “Ratio IC50” value is 1.2.

For `CC1=CC(=O)[C@@H](O)[C@]2(C)[C@H]3[C@]4(O)OC[C@]35[C@H]([C@@H](C)[C@H]4O)[C@@H](OC(=O)CC3(O)CCCC3)C(=O)O[C@@H]5C[C@@H]12`, the pIC50 with HL-60 [1] was 6.72; with HL-60 [4], 6.42. Moreover, the negative logarithm of the EC50 (pEC50) in the test with HL-60 [2] is 6.89. In the test with HL-60 [3], the “Ratio IC50” value is given as 2.1.

For the compound `CC1=CC(=O)[C@@H](O)[C@]2(C)[C@H]3[C@]4(O)OC[C@]35[C@H]([C@@H](C)[C@H]4O)[C@@H](OC(=O)C=C(C(C)C)C(C)C)C(=O)O[C@@H]5C[C@@H]12`, the pIC50 was 7.15 in the test on HL-60 [1] and 6.89 with HL-60 [4]. The pEC50 in the test on HL-60 [2] is 7.05. In the test with HL-60 [3], the “Ratio IC50” value amounted to 1.9.

Consider `CC1=CC(=O)[C@@H](O)[C@]2(C)[C@H]3[C@]4(O)OC[C@]35[C@H]([C@@H](C)[C@H]4O)[C@@H](OC(=O)C[C@]3(O)CC(C)CCC3C(C)C)C(=O)O[C@@H]5C[C@@H]12` (stereo partly drawn), for which the figures for the pIC50 in the test with HL-60 [1] and with HL-60 [4] were 6.40 and 6.05, respectively. Also, in the test with HL-60 [2], the pEC50 is 6.52. In addition, in the test with HL-60 [3], the “Ratio IC50” value is on record as 2.3.

`CC1=CC(=O)[C@@H](O)[C@]2(C)[C@H]3[C@]4(O)OC[C@]35[C@H]([C@@H](C)[C@H]4O)[C@@H](OC(=O)CC3(O)C(C)(C)CCC3(C)C)C(=O)O[C@@H]5C[C@@H]12`: the pIC50 with HL-60 [1] is 7.40; in the test with HL-60 [4], 7.30. The pEC50 in the test with HL-60 [2] was 7.60. In addition, the “Ratio IC50” value in the test on HL-60 [3] is reported as 1.3.

Turning to `CC[C@@H](C)C(=O)O[C@H]1C(=O)O[C@@H]2C[C@H]3C(C)=CC(=O)[C@@H](O)[C@]3(C)[C@H]3[C@@H](O)[C@H](O)[C@]4(C)OC[C@]32[C@@H]14` [SIMALIKALACTONE D], the pIC50 is less than 6.70 in the test on HL-60 [1] and 6.70 in the test on HL-60 [4]. Further, the pEC50 in the test with HL-60 [2] was less than 6.70.

For the origin of these results see ChEMBL document CHEMBL1156387, “Novel esters of glaucarubolone as inducers of terminal differentiation of promyelocytic HL-60 cells and inhibitors of 7,12-dimethylbenz[a]anthracene-induced preneoplastic lesion formation in mouse mammary organ culture” (J Nat Prod, 2001).
